Experimental data reported in article PMC7731903 (Clinical cancer research : an official journal of the …, 2018).
“Also recorded” adds a separate entry of the source. Values belong to the molecule of their own block, whether it stands above or below them.

Tests used:
Type in all cases: in vivo, human
[1] = Vincristine plasma PK in presence; conditions: for AUC / AUC(0-inf) / clearance / Cmax / half-life: human, plasma, intravenous; for AUC: Geometric mean AUCτ (CV); for AUC(0-inf): Geometric mean AUC∞ (CV); for clearance: Geometric mean CL (CV); for Cmax: Geometric mean Cmax (CV); for half-life: Mean t1/2z (st. dev)
GCB DLBCL = assay: Best response by cell of origin; conditions: MR + MRV; P = 0.058 vs non-GCB, two-sided Fisher exact test
[2] = system: relapsed/refractory aggressive B-cell lymphoma; assay: Antitumor activity, investigator-assessed response
non-GCB DLBCL = assay: Best response by cell of origin; conditions: non-GCB-derived disease, 20 patients (MR + MRV)
[3] = Alisertib plasma PK in patients; conditions: for AUC / Cmax / Tmax: human, plasma, oral; for AUC: Geometric mean AUCτ (CV); for Cmax: Geometric mean Cmax (CV)
Procedure, shortened: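 Patients with relapsed/refractory aggressive B-cell NHL took oral test compound twice daily on days 1–7 of 21-day cycles, at 30 to 50 mg b.i.d. Cohorts received it with rituximab 375 mg/m2 i.v. on day 1, with or without vincristine 1.4 mg/m2 (max 2 mg) i.v. on days 1 and 8. Blood was drawn at prespecified times after the morning dose on cycle 1 days 1 and 7. Cmax, tmax and AUCτ were derived by noncompartmental analysis.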

[4] = 30 mg, alisertib 30 mg b.i.d. cohort, C1D1 (alisertib present), n=4
[5] = 30 mg, alisertib 30 mg b.i.d. cohort, C2D1 (alisertib absent), n=3
[6] = 30 mg, alisertib 30 mg b.i.d. cohort, C2D1 (alisertib absent), n=4
[7] = 40 mg, alisertib 40 mg b.i.d. cohort, C2D1 (alisertib absent), n=17
[8] = 40 mg, alisertib 40 mg b.i.d. cohort, C1D1 (alisertib present), n=22
[9] = 40 mg, alisertib 40 mg b.i.d. cohort, C2D1 (alisertib absent), n=16
[10] = 40 mg, alisertib 40 mg b.i.d. cohort, C1D1 (alisertib present), n=25
[11] = 50 mg, alisertib 50 mg b.i.d. cohort, C1D1 (alisertib present), n=3
[12] = 50 mg, alisertib 50 mg b.i.d. cohort, C2D1 (alisertib absent), n=2
[13] = 30 mg, MRV, alisertib 30 mg b.i.d., C1D1, n=4
[14] = 30 mg, MRV, alisertib 30 mg b.i.d., C1D7, n=4
[15] = 40 mg, MRV, alisertib 40 mg b.i.d., C1D7, n=20
[16] = 50 mg, MR, alisertib 50 mg b.i.d., C1D7, n=12
[17] = 50 mg, MRV, alisertib 50 mg b.i.d., C1D1, n=3
[18] = 50 mg, MRV, alisertib 50 mg b.i.d., C1D7, n=2

Geometric mean ratio of vincristine AUC∞, presence vs absence of alisertib ([1]; MRV RP2D (alisertib 40 mg b.i.d.), 90% CI 82–115, n = 22): 97% | AUC [1, 4]: 69.2 ng·h/mL | AUC ([1]; 30 mg, alisertib 30 mg b.i.d. cohort, C2D1 (alisertib absent), n=2): 60.8 ng·h/mL | AUC(0-inf) [1, 4]: 77 ng·h/mL | AUC(0-inf) [1, 5]: 69 ng·h/mL | clearance [1, 4]: 432 mL/min | clearance [1, 6]: 483 mL/min | Cmax [1, 6]: 98.2 ng/mL | half-life [1, 4]: 20.2 h | half-life [1, 5]: 19.9 h | AUC ([1]; 40 mg, alisertib 40 mg b.i.d. cohort, C1D1 (alisertib present), n=24): 60.1 ng·h/mL | AUC [1, 7]: 67.8 ng·h/mL | AUC(0-inf) [1, 8]: 78 ng·h/mL | AUC(0-inf) [1, 9]: 77 ng·h/mL | clearance [1, 10]: 427 mL/min | clearance [1, 7]: 432 mL/min | Cmax [1, 10]: 82.9 ng/mL | Cmax [1, 7]: 87.3 ng/mL | half-life [1, 8]: 20 h | half-life [1, 9]: 20.2 h | AUC [1, 11]: 98 ng·h/mL | AUC [1, 12]: 68.4 ng·h/mL | AUC(0-inf) [1, 11]: 111 ng·h/mL | clearance [1, 11]: 300 mL/min | Cmax [1, 11]: 149 ng/mL | Cmax [1, 12]: 120 ng/mL | half-life [1, 11]: 25.6 h | Cmax ([1]; vincristine 1.4 mg/m^2 + rituximab, alisertib 30 mg b.i.d. cohort, C1D1 (alisertib present), n=4): 120 ng/mL
Compound: CC[C@]1(O)C[C@H]2CN(CCc3c([nH]c4ccccc34)[C@@](C(=O)OC)(c3cc4c(cc3OC)N(C=O)[C@H]3[C@@](O)(C(=O)OC)[C@H](OC(C)=O)[C@]5(CC)C=CCN6CC[C@]43[C@@H]65)C2)C1 [vincristine]

AUC [3, 13]: 5.22 µM·h | AUC [3, 14]: 11.8 µM·h | Cmax [3, 13]: 841 nM | Cmax [3, 14]: 1660 nM | Tmax ([3]; 30 mg, Median Tmax (range), MRV, alisertib 30 mg b.i.d., C1D1, n=4): 3.5 h | Tmax ([3]; 30 mg, Median Tmax (range), MRV, alisertib 30 mg b.i.d., C1D7, n=4): 3.1 h | AUC ([3]; 40 mg, MRV, alisertib 40 mg b.i.d., C1D1, n=22): 7.44 µM·h | AUC [3, 15]: 14.9 µM·h | Cmax ([3]; 40 mg, MRV, alisertib 40 mg b.i.d., C1D1, n=25): 1090 nM | Cmax [3, 15]: 1950 nM | Tmax ([3]; 40 mg, Median Tmax (range), MRV, alisertib 40 mg b.i.d., C1D1, n=25): 3 h | Tmax ([3]; 40 mg, Median Tmax (range), MRV, alisertib 40 mg b.i.d., C1D7, n=20): 3.1 h | AUC ([3]; 50 mg, MR, alisertib 50 mg b.i.d., C1D1, n=12): 8.61 µM·h | AUC [3, 16]: 18.7 µM·h | AUC [3, 17]: 11.2 µM·h | AUC [3, 18]: 31.8 µM·h | Cmax ([3]; 50 mg, MR, alisertib 50 mg b.i.d., C1D1, n=13): 1400 nM | Cmax [3, 16]: 2590 nM | Cmax [3, 17]: 1670 nM | Cmax [3, 18]: 3500 nM | Tmax ([3]; 50 mg, Median Tmax (range), MR, alisertib 50 mg b.i.d., C1D1, n=13): 3 h | Tmax ([3]; 50 mg, Median Tmax (range), MR, alisertib 50 mg b.i.d., C1D7, n=12): 2 h | Tmax ([3]; 50 mg, Median Tmax (range), MRV, alisertib 50 mg b.i.d., C1D1, n=3): 6.1 h | Tmax ([3]; 50 mg, Median Tmax (range), MRV, alisertib 50 mg b.i.d., C1D7, n=2): 2.5 h | Tmax ([3]; tmax after dose, with both MR and MRV): ~3 h | Increase of alisertib exposures with dose ([3]; over the range of 30 to 50 mg b.i.d.): approximately dose-proportional
Compound: COc1cc(Nc2ncc3c(n2)-c2ccc(Cl)cc2C(c2c(F)cccc2OC)=NC3)ccc1C(=O)O [alisertib]
Objective response in GCB-derived disease (GCB DLBCL): None of the 7 response-evaluable patients; also recorded: no patients with GCB-derived disease (9/29) achieved an objective response | ORR (CR + PR) ([2]; 37 response-evaluable patients (MR + MRV), n = 14): 38% | CR ([2]; Total MR + MRV, N=37): 7 (19) n (%) | ORR (CR + PR) ([2]; Total MR + MRV, N=37): 14 (38) n (%) | PD ([2]; Total MR + MRV, N=37): 11 (30) n (%) | PR ([2]; Total MR + MRV, N=37): 7 (19) n (%) | Complete responses (CR) ([2]; all patients (MR + MRV)): Seven | Median PFS ([2]; all patients (MR + MRV)): 5.1 months | Partial responses (PRs) ([2]; all patients (MR + MRV)): 7 patients | Median DOR ([2]; patients with a best response of CR, range 9.0–35.7): 14.3 months | Median PFS ([2]; patients with a best response of CR, range 10.1–36.9): 16.4 months | Median DOR ([2]; responding patients (MR + MRV)): 10.2 months | Patients achieving first response by the end of cycle 2 ([2]; responding patients (MR + MRV)): 57% | PR as best response (non-GCB DLBCL; 3 patients): 15% | CR as best response (non-GCB DLBCL; 6 patients): 30%
